Source: BindingDB's records for doi:10.1021/acs.jmedchem.5b01762 (University of Illinois At Chicago, 2016)

Assays:
[1] = biological target: T1, DNA repair protein RAD51 homolog 1 (Homo sapiens, UniProt Q06609); experiment: Inhibition of human N-terminal 6-histidine/Avi-tagged recombinant RAD51 expressed in Escherichia coli BL21(DE3) assessed as D-loop formation using 5'-32P-labeled 90-mer ssDNA as substrate preincubated for 10 mins followed by substrate addition with subsequent incubation with substrate for 5 mins measured after 20 mins in presence of supercoiled pRS306 dsDNA by agarose gel electrophoresis
T1 sequence (Q06609 whole entry): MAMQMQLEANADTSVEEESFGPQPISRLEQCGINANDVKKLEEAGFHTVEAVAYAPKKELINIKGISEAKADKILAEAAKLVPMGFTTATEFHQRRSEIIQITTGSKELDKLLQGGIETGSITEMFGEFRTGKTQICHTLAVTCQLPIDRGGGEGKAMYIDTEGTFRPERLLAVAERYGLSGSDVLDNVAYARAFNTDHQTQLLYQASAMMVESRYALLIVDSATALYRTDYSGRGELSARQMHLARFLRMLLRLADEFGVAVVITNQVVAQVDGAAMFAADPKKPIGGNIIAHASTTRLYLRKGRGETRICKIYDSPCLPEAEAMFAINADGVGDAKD

[2] = biological target: T1, DNA repair protein RAD51 homolog 1; experiment: Inhibition of Escherichia coli BL21(DE3) expressing human N-terminal 6-histidine/Avi-tagged RAD51 binding to 5'-Alexa488-oligo-dT45 ssDNA preincubated for 40 mins followed by substrate addition measured after 40 mins by fluorescence polarization based microplate method
Outline: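 Human RAD51 preincubated with compound in DMSO at 37 °C for 40 min, then 5'-Alexa488-oligo-dT45 added and incubated another 40 min at 37 °C. Buffer: 20 mM HEPES pH 7.5, 2 mM ATP, 10 mM MgCl2, 0.1 mM TCEP. IC50 from least-squares dose–response fits with standard error.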

IC50 [1]: > 100 µM
IC50 [2]: > 100 µM
SMILES: COc1ccc2c(c1)NC(c1ccc(N(C)C)cc1)c1cccn1-2 (configuration not stated)
